What was measured:
[1] = molecular target: T1, 5-hydroxytryptamine receptor 1A (Rattus norvegicus, UniProt P19327); assay: In vitro binding affinity measured on serotonin 5-hydroxytryptamine 1A receptor using [3H]8-OH-DPAT as radioligand.
T1 sequence (P19327 whole entry): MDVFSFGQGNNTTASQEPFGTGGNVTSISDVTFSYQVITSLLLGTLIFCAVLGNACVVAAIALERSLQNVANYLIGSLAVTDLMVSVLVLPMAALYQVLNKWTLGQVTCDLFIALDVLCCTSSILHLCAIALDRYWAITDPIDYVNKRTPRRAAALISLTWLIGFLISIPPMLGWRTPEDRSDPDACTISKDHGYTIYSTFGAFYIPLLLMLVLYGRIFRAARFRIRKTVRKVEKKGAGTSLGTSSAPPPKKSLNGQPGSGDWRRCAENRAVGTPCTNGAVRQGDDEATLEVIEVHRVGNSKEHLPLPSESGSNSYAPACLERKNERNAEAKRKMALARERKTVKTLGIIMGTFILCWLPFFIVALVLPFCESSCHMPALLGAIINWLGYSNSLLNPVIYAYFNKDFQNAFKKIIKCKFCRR

[2] = molecular target: Serotonin 2 (5-HT2) receptor (Rattus norvegicus, UniProt P30994+P08909+P14842); assay: In vitro binding affinity measured on serotonin 5-hydroxytryptamine 2 receptor using [3H]ketanserin as radioligand.; assay type: protein assay
[3] = molecular target: T2, Adrenergic receptor alpha-1 (Rattus norvegicus, UniProt P15823+P23944+P43140); assay: In vitro binding affinity measured on alpha-1 adrenergic receptor using [3H]prazosin as radioligand.; assay type: protein assay
T2 sequence (P15823 whole entry): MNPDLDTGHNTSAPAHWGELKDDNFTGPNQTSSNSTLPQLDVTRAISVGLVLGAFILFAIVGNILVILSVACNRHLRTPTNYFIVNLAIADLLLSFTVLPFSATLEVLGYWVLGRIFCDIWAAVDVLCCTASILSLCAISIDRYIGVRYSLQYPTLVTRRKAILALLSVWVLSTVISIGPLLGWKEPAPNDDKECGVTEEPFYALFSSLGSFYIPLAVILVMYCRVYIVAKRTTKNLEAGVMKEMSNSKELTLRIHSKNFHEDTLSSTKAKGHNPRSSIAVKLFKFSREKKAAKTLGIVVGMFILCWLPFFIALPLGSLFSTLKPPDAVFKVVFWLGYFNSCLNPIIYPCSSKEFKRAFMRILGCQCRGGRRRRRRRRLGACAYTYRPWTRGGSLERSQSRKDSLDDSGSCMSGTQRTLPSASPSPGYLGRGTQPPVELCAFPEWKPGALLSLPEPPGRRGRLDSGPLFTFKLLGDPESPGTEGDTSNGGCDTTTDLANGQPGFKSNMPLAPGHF
T2 sequence (P23944 whole entry): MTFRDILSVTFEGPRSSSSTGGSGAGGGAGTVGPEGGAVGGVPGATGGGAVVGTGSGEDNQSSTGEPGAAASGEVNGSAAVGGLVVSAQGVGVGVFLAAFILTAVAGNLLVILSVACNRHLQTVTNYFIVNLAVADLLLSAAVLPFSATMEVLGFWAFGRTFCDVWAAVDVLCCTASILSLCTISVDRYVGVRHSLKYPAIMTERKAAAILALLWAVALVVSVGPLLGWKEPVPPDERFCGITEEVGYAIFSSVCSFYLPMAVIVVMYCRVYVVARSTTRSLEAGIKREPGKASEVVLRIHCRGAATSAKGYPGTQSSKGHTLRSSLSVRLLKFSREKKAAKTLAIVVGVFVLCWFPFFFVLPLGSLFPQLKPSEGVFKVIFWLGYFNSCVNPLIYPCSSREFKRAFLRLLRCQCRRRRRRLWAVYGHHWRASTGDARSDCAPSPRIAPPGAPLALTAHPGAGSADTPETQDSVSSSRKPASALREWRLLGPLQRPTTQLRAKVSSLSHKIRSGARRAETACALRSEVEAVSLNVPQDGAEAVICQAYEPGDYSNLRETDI
T2 sequence (P43140 whole entry): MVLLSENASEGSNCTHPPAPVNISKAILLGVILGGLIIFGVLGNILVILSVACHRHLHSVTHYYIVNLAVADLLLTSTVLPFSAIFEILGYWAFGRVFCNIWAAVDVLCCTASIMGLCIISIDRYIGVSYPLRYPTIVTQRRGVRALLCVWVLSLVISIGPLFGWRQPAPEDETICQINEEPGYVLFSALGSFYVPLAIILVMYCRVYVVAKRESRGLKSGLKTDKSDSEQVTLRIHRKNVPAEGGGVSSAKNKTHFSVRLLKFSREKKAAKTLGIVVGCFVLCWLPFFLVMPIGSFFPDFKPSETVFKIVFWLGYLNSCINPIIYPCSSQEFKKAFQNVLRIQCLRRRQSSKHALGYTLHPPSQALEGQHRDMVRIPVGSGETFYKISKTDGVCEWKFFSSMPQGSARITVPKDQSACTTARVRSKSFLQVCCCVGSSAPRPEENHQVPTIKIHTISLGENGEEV

D(2) dopamine receptor = D(2) dopamine receptor (Rattus norvegicus, UniProt P61169); assay: In vitro binding affinity measured on dopamine receptor D2 using [3H]spiroperidol as radioligand.
D(2) dopamine receptor, sequence (P61169 whole entry): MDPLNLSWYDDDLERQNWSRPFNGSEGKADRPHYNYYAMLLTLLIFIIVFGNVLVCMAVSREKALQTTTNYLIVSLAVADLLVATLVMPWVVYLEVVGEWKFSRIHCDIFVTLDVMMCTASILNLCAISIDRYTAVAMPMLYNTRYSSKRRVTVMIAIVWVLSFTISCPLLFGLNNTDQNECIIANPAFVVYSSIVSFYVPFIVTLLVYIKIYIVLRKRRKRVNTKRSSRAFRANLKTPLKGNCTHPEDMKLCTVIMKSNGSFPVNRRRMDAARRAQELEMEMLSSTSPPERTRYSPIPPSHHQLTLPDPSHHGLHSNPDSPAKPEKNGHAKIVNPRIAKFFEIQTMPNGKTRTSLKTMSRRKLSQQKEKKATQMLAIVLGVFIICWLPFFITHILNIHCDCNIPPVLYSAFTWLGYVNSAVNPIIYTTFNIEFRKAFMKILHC
Method in brief: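 IC50 came from 7–9 drug concentrations in triplicate, over 2–4 independent experiments, analysed with EBDA. Specific binding exceeded 75% of total.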

[4] = Selectivity ratio of IC50 value against D-2 receptor to that of 5-HT1A receptor.
Method in brief: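 Ratio of the D-2 IC50 to the 5-HT1A IC50. […] Each IC50 came from 7–9 concentrations in triplicate over 2–4 experiments (EBDA).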

[5] = molecular target: Serotonin 1a (5-HT1a) receptor/Adrenergic receptor alpha-1 (Rattus norvegicus) (UniProt P15823+P23944+P43140+P19327); assay: Selectivity ratio of IC50 value against alpha-1 receptor to that of 5-HT1A receptor.; assay type: protein assay
Method in brief: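 Ratio of the α1 IC50 to the 5-HT1A IC50 ([3H]-8-OH-DPAT, rat cortex). For α1, male Sprague-Dawley rat cortex membranes were prepared in 50 mM Tris-HCl pH 7.7 with 10 μM pargyline and 0.1% ascorbate.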

Cavia porcellus = species on record: Cavia porcellus; assay: Selectivity as the ratio of IC50 value against sigma receptor to that of 5-HT1A receptor.
Method in brief: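 Ratio of the σ IC50 to the 5-HT1A IC50. For σ, a P2 membrane fraction was prepared from whole male guinea pig brain without cerebellum in 50 mM Tris-HCl pH 7.4. [3H]DTG was 0.90 nM final, incubated 90 min at 25 °C, then filtered and counted. IC50 values came from 7–9 concentrations in triplicate (EBDA).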

Row | IC50 [1] [nM] | IC50 [2] [nM] | IC50 [3] [nM] | IC50 (D(2) dopamine receptor) [nM] | Selectivity [4] | Selectivity [5] | Selectivity (Cavia porcellus) | SMILES
1 | 55.9 | 2370 | 278 | 644 | 12 | 5 |  | COc1cccc2c1CCC=C2CCCN1CCN(c2cccc(C(F)(F)F)c2)CC1
2 | 0.58 | 331 | 31.4 | 177 |  |  |  | COc1cccc2c1CCCC2CCCN1CCN(c2ccccn2)CC1 (stereo not drawn)
3 | 63.6 | 146 | 152 | 778 | 12 | 2.4 | 3.9 | COc1ccc2c(c1)C(CCCN1CCN(c3ccccn3)CC1)=CCC2
4 |  | 204 | 49 | 303 |  |  |  | COc1cccc2c1CCC=C2CCCN1CCN(c2ccccc2)CC1
5 | 1.53 | 209 | 15.3 | 10.6 |  |  |  | COc1ccc2c(c1)C(CCCCN1CCN(c3ccccc3OC)CC1)=CCC2
6 | 0.32 | 358 | 1.94 |  |  |  |  | COc1ccccc1N1CCN(CCCC2CCCc3c(OC)cccc32)CC1 (stereo not drawn)
7 | 1.73 |  | 78.3 | 15.4 | 8.9 | 45 |  | COc1ccccc1N1CCN(CCCCC2CCCc3c(OC)cccc32)CC1 (stereo not drawn)
8 | 146 |  | 7170 | 472 | 3.2 | 49 |  | COc1cccc2c1CCCC2CCCN1CCN(c2cccc(C(F)(F)F)c2)CC1 (stereo not drawn)
9 | 88.4 | 391 | 2930 | 1330 | 15 | 33 | 0.99 | COc1ccc2c(c1)C(CCCN1CCN(c3cccc(C(F)(F)F)c3)CC1)CCC2 (stereo not drawn)
10 | 2 | 391 | 24.5 | 90.6 | 45 | 12 | 114 | COc1ccc2c(c1)C(CCCN1CCN(c3ccccc3OC)CC1)=CCC2
11 | 9.24 |  | 184 | 28 | 3 | 20 |  | COc1ccc2c(c1)C(CCCN1CCN(c3ccccc3)CC1)CCC2 (stereo not drawn)
12 | 8.8 | 770 | 32.3 | 17.4 | 2 | 3.7 | 3.8 | COc1ccccc1N1CCN(CCCC2=CCCc3c(OC)cccc32)CC1
13 | 147 | 119 | 157 | 777 |  |  |  | COc1ccc2c(c1)C(CCCN1CCN(c3ccccc3)CC1)=CCC2
14 | 7.01 | 3340 | 149 | 618 | 88 | 21 | 22 | COc1ccccc1N1CCN(CCNC2CCCc3c(OC)cccc32)CC1 (stereo not drawn)
15 | 0.36 | 170 | 78.8 | 96.7 |  |  |  | COc1cccc2c1CCCC2CCCN1CCN(c2ccccc2)CC1 (stereo not drawn)
16 | 1.08 |  | 120 | 7.83 | 7.3 | 111 |  | COc1ccccc1N1CCN(CCSC2CCCc3c(OC)cccc32)CC1 (stereo not drawn)
17 | 5.94 | 111 | 116 | 50.2 | 8.5 | 20 | 20 | COc1ccc2c(c1)C(SCCN1CCN(c3ccccc3OC)CC1)CCC2 (stereo not drawn)
18 | 3.38 | 288 | 261 | 328 | 97 | 77 | 37 | COc1ccc2c(c1)C(CCCN1CCN(c3ccccn3)CC1)CCC2 (stereo not drawn)
19 | 13 |  | 96.2 | 5920 | 455 | 7.4 |  | COc1ccccc1N1CCN(CCCCC2=CCCc3c(OC)cccc32)CC1
20 | 1.5 | 220 | 43.2 | 51.5 |  |  |  | COc1ccc2c(c1)C(CCCN1CCN(c3ccccc3OC)CC1)CCC2 (stereo not drawn)
21 | 0.39 | 155 | 0.14 | 24.7 | 63 | 0.36 |  | COc1ccccc1N1CCN(CCCC2CCCc3ccccc32)CC1 (stereo not drawn)
22 | 1.13 | 147 | 1.26 | 24.1 |  |  |  | COc1ccccc1N1CCN(CCCC2CCCc3ccsc32)CC1 (stereo not drawn)
23 | 1.4 | 205 | 123 | 119 |  |  |  | COc1cccc2c1CCC=C2CCCN1CCN(c2ccccn2)CC1
24 | 0.35 | 417 | 72.2 | 150 |  |  |  | COc1cccc2c1CCC/C2=C\CCN1CCN(c2ccccn2)CC1
25 | 1.84 | 147 | 3.6 | 12.7 | 6.9 | 2 | 30 | COc1ccccc1N1CCN(CC/C=C2\CCCc3ccccc32)CC1
26 | 0.52 | 667 | 6 | 11.3 | 22 | 12 | 100 | COc1ccccc1N1CCN(CC/C=C2\CCCc3c(OC)cccc32)CC1
27 | 138 | 1170 | 3070 | 1290 | 9.4 | 22 |  | COc1ccc2c(c1)C(CCCN1CCN(c3cccc(C(F)(F)F)c3)CC1)=CCC2
28 | 8.83 | 329 | 78.5 | 50.9 |  |  |  | COc1ccc2c(c1)C(CCCCN1CCN(c3ccccc3OC)CC1)CCC2 (stereo not drawn)

— ChEMBL document CHEMBL1128270 (J Med Chem, 1995)
